S100A4 MyoIIA = inhibitors of S100A4-myosin IIA peptide binding, primary screen, biochemical, fluorescence polarization, TAMRA-MyoIIA peptide. Protein S100-A4 (Homo sapiens), P26447. inhibition, % at 10.7 µM. 360,000 tested, 0.14% active;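 active = mean inhibition of at least 70% across replicates, with every replicate also reaching that level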
Target sequence (P26447 whole entry, looked up): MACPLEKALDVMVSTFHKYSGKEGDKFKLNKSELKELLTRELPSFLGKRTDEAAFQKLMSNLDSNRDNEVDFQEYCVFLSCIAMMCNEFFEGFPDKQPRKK
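Test system: S100A4 monomer protein; Medium: HEPES pH 7.2 with CaCl2, KCl, NaCl, DTT, Triton; Probe or stimulus: TAMRA-labelled myosin IIA heavy-chain peptide probe, 5 nM; Doses: one dose per compound; Times: polarization read 5 min after assay mix addition, stable 5–60 min; Benchmarks: neutral control DMSO, positive control TFP.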
FGF22 binding-1 = binders of human FGF22 protein, primary screen, FGF22 synaptogenesis inhibitor project, biophysical, thermal shift, single point; 340,000 tested, 1.5% active; recombinant FGF22 thermal shift, SYPRO orange fluorescence; percent of sucrose octasulfate shift, DMSO zero; AID 651658, 2012; Fibroblast growth factor 22 (Homo sapiens), Q9HCT0; activity (Tm shift, normalised), % at 9.99 µM;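 active = mean Tm shift, scaled 0 neutral to 100 positive control, at about 1.3% or above, every replicate too, limit read from the data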
F508del corr = F508del CFTR correction, initial screen, CFBE line, single point. CFBE cells, YFP halide quenching; stimulated with forskolin plus potentiator P3; % fluorescence drop versus neutral controls. activity (quench increase), % at 7.58 µM. 350,000 tested, 0.36% active. AID 720511, 2013;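 active = mean added fluorescence quench of at least 8% versus neutral control, with both replicates also reaching 8%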;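 note: cells transiently co-express mutant CFTR-F508del with the halide-sensitive YFP; corrector assay measuring rescue of mutant channel to the surface after 24 h compound exposure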
E-selectin induc = E-selectin induction in HUVECs, primary screen, imaging, HUVEC, immunofluorescence imaging, single point | activation, % at 7.58 µM | normalized: neutral wells 0, TNF-alpha wells 100 | 260,000 tested, 0.37% active;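 active = mean E-selectin-positive cell signal at least 10% of the positive control, reached in at least 60% of replicates, without over 20% cell loss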
Target sequence (P16581 whole entry, looked up): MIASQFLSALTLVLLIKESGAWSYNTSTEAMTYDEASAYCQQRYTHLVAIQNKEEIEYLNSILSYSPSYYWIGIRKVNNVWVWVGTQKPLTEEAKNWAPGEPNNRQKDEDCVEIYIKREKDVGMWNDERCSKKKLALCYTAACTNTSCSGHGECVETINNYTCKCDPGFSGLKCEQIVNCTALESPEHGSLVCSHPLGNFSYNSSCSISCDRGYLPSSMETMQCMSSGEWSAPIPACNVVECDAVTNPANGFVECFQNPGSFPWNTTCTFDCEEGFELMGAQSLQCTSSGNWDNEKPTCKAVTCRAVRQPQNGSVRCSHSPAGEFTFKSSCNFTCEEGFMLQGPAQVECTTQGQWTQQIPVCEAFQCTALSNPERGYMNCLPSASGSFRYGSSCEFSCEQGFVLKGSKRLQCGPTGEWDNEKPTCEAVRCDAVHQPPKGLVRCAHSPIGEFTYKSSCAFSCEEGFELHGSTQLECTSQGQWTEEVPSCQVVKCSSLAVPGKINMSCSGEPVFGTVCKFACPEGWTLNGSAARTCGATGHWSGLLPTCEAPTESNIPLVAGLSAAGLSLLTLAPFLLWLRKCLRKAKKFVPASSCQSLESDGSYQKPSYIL
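assay system = HUVEC, human umbilical vein endothelial cells | input = 3,000 HUVEC seeded per well | medium = EGM-2 growth medium on 0.1% gelatin-coated wells | dosing = one compound dose added by pin transfer | signal = immunofluorescence imaging | read-out basis = % PE-positive cells | control set = TNF-alpha, DMSO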
Env fusion inh = inhibitors of HIV-1 Env-driven cell-cell fusion, primary screen, HeLa-JRFL effector, CEM21 target cells, luciferase; 360,000 tested, 1.1% active; inhibition, % at 12.3 µM;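 active = mean replicate inhibition score of at least 50 and every replicate individually at or above 50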
FGF22 binding-2 = binders of human FGF22 protein, dose response, FGF22 synaptogenesis inhibitor project, biophysical, thermal shift, cherry-pick retest. AID 720646, 2013. thermal shift activity, °C (ΔTm) at 38 µM. shares compounds with FGF22 binding-1. 1,000 tested, 2% active. recombinant FGF22 thermal shift, SYPRO orange fluorescence;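 active = fitted rise in melting shift crosses a set limit at or below the top valid dose tested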
TSA no protein = compound-only thermal shift signal without protein, dose response, artefact control for FGF22 binder project, biochemical, cherry-picked samples, RT-PCR instrument; shares compounds with FGF22 binding-1; compound-only SYPRO orange thermal shift counter-screen, no protein; AC50, µM (top dose mostly 38 µM); 1,000 tested, 2% active; AID 743019, 2013;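 active = rising signal whose fitted curve reaches the 0.54 level within the top valid dose, showing a melting point, actives reach about 13 µM in these data; inactive = the rest, including activity in the opposite direction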; note: value is where the raw curve crosses a fixed level and not half-maximal
Numbers stand for hits; n = inactive; u = inconclusive; x = no result shown; ! = not confirmed by another sample. An excerpt weighted towards active compounds, which were near 2.7% of everything screened.

SMILES	S100A4 MyoIIA	FGF22 binding-1	F508del corr	E-selectin induc	Env fusion inh	FGF22 binding-2	TSA no protein
O=[N+]([O-])c1cccc(S(=O)(=O)Nc2ccc(-c3ccc(N4CCOCC4)nn3)cc2)c1	n	2.5	n	n	n	n	n
C[C@H]1CN([C@@H](C)CO)C(=O)Cc2cc(NC(=O)Nc3ccc(C(F)(F)F)cc3)ccc2O[C@H]1CN(C)Cc1ccc2c(c1)OCO2	n	n	n	n	n	x	x
COc1ccc(NC(=O)N(C)C[C@@H]2Oc3ccc(NC(=O)Cc4ccccc4)cc3C(=O)N([C@H](C)CO)C[C@H]2C)cc1	n	1.5	n	n	n	n	n
CN(Cc1ccccc1)C(=O)c1[nH]cnc1C(=O)NC1CCN(C(=O)OC(C)(C)C)CC1	n	2.5	n	n	n	n	n
COc1cc(/C=N/NC(=O)c2ccncc2)ccc1OCC(=O)Nc1cccc([N+](=O)[O-])c1	n	1.9	n	n	n	n	n
C[C@@H]1CN([C@@H](C)CO)C(=O)c2cc(NC(=O)C3CC3)ccc2O[C@@H]1CN(C)CC1CCCCC1	n	n	n	n	n	x	x
CCn1c(=O)c([N+](=O)[O-])c(NCCN(C)C)c2ccccc21	n	n	n	x	n	x	x
C[C@@H]1CN([C@H](C)CO)C(=O)c2cc(NS(=O)(=O)c3cccs3)ccc2O[C@@H]1CN(C)S(=O)(=O)c1ccccc1	n	n	n	n	n	x	x
CO[C@H]1CN(C)C(=O)c2cc(NC(=O)Nc3cc(F)ccc3F)ccc2OC[C@@H](C)N(C(=O)c2ccccn2)C[C@H]1C	n	x	n	n	n	x	x
C[C@H]1CN([C@@H](C)CO)C(=O)c2cc(NC(=O)CCN3CCOCC3)ccc2O[C@H]1CN(C)C(=O)NC1CCCCC1	n	3.5	n	n	x	n	n
COc1cccc(S(=O)(=O)Nc2ccc3c(c2)[C@@H]2C[C@H](CC(=O)NC4CCCCC4)O[C@@H](CO)[C@@H]2O3)c1	n	1.6	n	n	n	n	n
COc1ccc(C#Cc2ccc3c(c2)[C@H]2[C@H](CCN2S(=O)(=O)c2cccc(OC)c2)[C@H](CO)N3C)cc1	n	n	n	n	x	x	x
O=C(C[C@H]1C[C@@H]2c3cc(NC(=O)NC4CCCC4)ccc3O[C@@H]2[C@H](CO)O1)NC1CCCC1	n	1.4	n	n	n	n	n
COc1ccc(N2CCN(CCOc3ccc4c(C)cc(=O)oc4c3)CC2)cc1	n	2.2	x	n	n	x	n
COc1ccc(C(C)(NC(C)=O)c2nc(-c3ccncc3)cs2)cc1 (stereo not given)	n	18.1	n	n	n	n	n
O=C(C[C@H]1C[C@H]2c3cc(NC(=O)NC4CCCC4)ccc3O[C@H]2[C@@H](CO)O1)NCCN1CCCCC1	n	19.1	n	n	n	n	n
CO[C@@H]1CN(C)C(=O)c2ccc(NC(=O)c3cnccn3)cc2OC[C@H](C)N(C)C[C@@H]1C	x	x	n	n	n	x	x
CC(C)NC(=O)Nc1cccc2c1O[C@H](CN(C)Cc1ccc(C(=O)O)cc1)[C@H](C)CN([C@@H](C)CO)C2=O	n	n	n	n	x	x	x
COc1ccccc1/C=N/NC(=O)c1ccc(CN2C(=O)c3cccc4cccc2c34)cc1	n	n	n	n	n	x	x
O=C(C[C@@H]1C[C@H]2c3cc(NC(=O)C4CCC4)ccc3O[C@H]2[C@@H](CO)O1)NCc1cc(F)ccc1F	n	28.1	n	n	n	n	n
C[C@H](CO)N1C[C@H](C)[C@H](CN(C)S(=O)(=O)c2ccc(Cl)cc2)OCCCC[C@H](C)Oc2ccc(NC(=O)Nc3ccc4c(c3)OCO4)cc2C1=O	n	n	n	n	n	x	x
CCC(=O)N1[C@H](CO)[C@@H](c2ccc(-c3cccnc3)cc2)[C@@H]1CN(CC)C(C)=O	n	n	n	n	x	x	x
O=C(Nc1nc2c(s1)CN(Cc1ccccc1)CC2)C1CCCC1	n	n	n	n	n	x	x
C[C@@H]1CN([C@@H](C)CO)C(=O)c2cc(NC(=O)NC3CCCCC3)ccc2O[C@@H](C)CCCCO[C@H]1CN(C)S(=O)(=O)c1ccc(F)cc1	n	n	n	n	n	x	x
C[C@@H]1CN([C@H](C)CO)C(=O)c2cc(NS(=O)(=O)c3ccc(F)cc3)ccc2O[C@@H]1CN(C)Cc1ccc(C(F)(F)F)cc1	n	n	n	n	n	x	x
SMILES	S100A4 MyoIIA	FGF22 binding-1	F508del corr	E-selectin induc	Env fusion inh	FGF22 binding-2	TSA no protein
COC(=O)C[C@@H]1CC[C@H]2[C@@H](COc3ccc(NC(=O)NC(C)C)cc3C(=O)N2C)O1	n	1.3	n	n	n	n	n
O=C(NCC[C@H]1CC[C@@H](NC(=O)C2CCOCC2)[C@@H](CO)O1)Nc1ccc(Cl)cc1	n	1.6!	n	n	u	n	n
CCS(=O)(=O)Nc1ccc2c(c1)C(=O)N(C)[C@H]1CC[C@@H](CC(=O)N3CCOCC3)O[C@H]1CO2	n	n	n	n	n	x	x
O=[N+]([O-])c1cccc(S(=O)(=O)Nc2ccc(-c3ccc(N4CCCC4)nn3)cc2)c1	n	1.6	n	n	n	n	n
COc1ccc(C2C(C#N)=C(N)OC3=C2C(=O)CC(C)C3)c(OC)c1OC (stereo not given)	n	x	x	x	n	x	x
Cc1noc(C)c1S(=O)(=O)Nc1ccc2c(c1)CC(=O)N([C@H](C)CO)C[C@@H](C)[C@H](CN(C)S(C)(=O)=O)O2	x	1.3	n	n	n	n	n
COc1cc(OC)cc(C(=O)Nc2nc3ccc(S(C)(=O)=O)cc3s2)c1	n	1.4	n	n	n	n	n
Cc1nn(C)cc1NC(=O)C[C@H]1CC[C@@H]2[C@@H](COc3ccc(NC(=O)NC(C)C)cc3C(=O)N2C)O1	n	1.6	n	n	n	n	n
COc1ccccc1N1CCN(C(=O)CN2C(=O)c3ccccc3C2=O)CC1	n	n	n	x	n	x	x
Cc1ccc(S(=O)(=O)N[C@H]2CC[C@H](CCNC(=O)C3CCOCC3)O[C@H]2CO)cc1	n	2.0	n	n	n	n	n
Cn1c(SCC(=O)NCc2ccc3c(c2)OCO3)nc2scc(-c3cccs3)c2c1=O	x	x	x	x	n	x	x
CCOC(=O)c1cc(N2CCCCC2)nc2ccccc12	n	n	n	n	n	x	x
O=C1C(=O)C(c2ccccc2)C(=O)C1c1ccccc1 (stereo not given)	n	5.8	n	n	n	n	n

Bioassay records: PubChem, Broad Institute
